From ChEMBL document CHEMBL1134405 (J Med Chem, 2001) come the findings set out here.

Active and inactive are the calls of the source. The rule behind the calls is not given here. Peptide text beside a SMILES is read from it.

A short description of assay [1]: pA2 value, a dose-response plot was obtained by determining the response when the concentration of glucagon was varied while the concentration was kept same.
Assay [2] deals with T1, Glucagon receptor (Rattus norvegicus, UniProt P30082). The experiment in a line: (§1) Compound was evaluated for its ability to displace radiolabeled glucagon (inactive up to 100 uM).
T1 sequence (P30082 whole entry): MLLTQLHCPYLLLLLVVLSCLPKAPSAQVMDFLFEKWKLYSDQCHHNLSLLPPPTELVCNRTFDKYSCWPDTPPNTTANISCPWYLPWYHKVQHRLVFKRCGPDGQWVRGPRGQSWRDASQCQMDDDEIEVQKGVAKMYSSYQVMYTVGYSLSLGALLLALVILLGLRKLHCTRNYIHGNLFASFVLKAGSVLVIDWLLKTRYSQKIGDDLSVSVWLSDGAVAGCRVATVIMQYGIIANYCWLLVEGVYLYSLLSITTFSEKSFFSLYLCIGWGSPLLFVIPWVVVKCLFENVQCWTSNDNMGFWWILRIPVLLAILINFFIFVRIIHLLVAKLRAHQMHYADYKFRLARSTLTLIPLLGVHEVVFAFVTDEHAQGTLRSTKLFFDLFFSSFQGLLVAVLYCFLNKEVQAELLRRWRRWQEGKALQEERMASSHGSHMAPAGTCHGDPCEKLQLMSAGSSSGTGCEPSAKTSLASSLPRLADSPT
Assay [3] addresses T1, Glucagon receptor. The experiment in a line: Compound was evaluated for its ability to displace radiolabeled glucagon. The method, boiled down: (§2)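 Incubation 10 min at 30 °C, then ice cooling and filtration on 0.45 μm cellulose acetate, gamma counting. Nonspecific binding taken with 1024 nM unlabeled peptide and subtracted. Read as % inhibition of specific binding. Triplicates, repeated twice.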

The target of assay [4] is Glucagon receptor (Rattus norvegicus) (UniProt P30082). The experiment in a line: Relative binding by measuring competition for glucagon receptor between [125]glucagon and the compound. The method, boiled down: as §2
Sequence of Glucagon receptor (Rattus norvegicus) (P30082 whole entry): as above
For assay [5], the target named is T2, Adenylate cyclase (Rattus norvegicus) (UniProt D4A3N4+P26770+Q04400+P26769+Q03343+P40146+Q8CFM9+P21932). The experiment in a line: Relative potency was evaluated by measuring potency for conversion of [alpha-32P]ATP to cyclic 3',5'-AMP relative to glucagon. Type of assay: protein assay.
For assay [6], the target named is T1, Glucagon receptor. The experiment in a line: IC50 value was expressed for inhibition of [125]glucagon specific binding. The method, boiled down:
as §2

For assay [7], the target named is Adenylate cyclase. The experiment in a line: Adenylate cyclase activity of the compound, expressed as effective concentration. Type of assay: protein assay. The method, boiled down:
(§3)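 Rat liver plasma membranes (male Sprague–Dawley, 200–250 g; sucrose-gradient purified), 35 μg protein in 0.1 mL with 1 mM [α-32P]ATP, 5 mM MgCl2, GTP, 1 mM EDTA, 1 mM cAMP plus [3H]cAMP tracer, 25 mM Tris pH 7.5, 0.4% BSA, phosphocreatine/creatine kinase regeneration. Labeled cAMP isolated by sequential Dowex and alumina chromatography.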

The target of assay [8] is Adenylate cyclase. The experiment in a line: Effective concentration required for 50% conversion of [alpha-32P]ATP to cyclic 3',5'-AMP. Type of assay: protein assay. The method, boiled down: as §3
The target in assay [9] is T2, Adenylate cyclase (Rattus norvegicus). The experiment in a line: Adenylate cyclase activity of the compound, evaluated for the percentage maximum stimulation. The assay is classed as protein assay. Summed up:
as §3

For assay [10], the target named is Glucagon receptor (Rattus norvegicus) (UniProt P30082). The experiment in a line: Relative binding was evaluated by measuring competition for glucagon receptor between [125I]glucagon and the compound.
In assay [11] the target is T2, Adenylate cyclase (Rattus norvegicus). The experiment in a line: Maximum stimulation of adenylate cyclase. The assay is classed as protein assay.
The target is the same in assay [12]. The experiment in a line: Adenylate cyclase activity of the compound, expressed as effective concentration (inactive up to 100 uM). The assay is classed as protein assay. Summed up: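 Adenylate cyclase in rat liver plasma membranes (35 μg protein), in 0.1 mL of 1 mM [α-32P]ATP, 5 mM MgCl2, […], 1 mM EDTA, 1 mM cAMP with [3H]cAMP tracer, 25 mM Tris pH 7.5, 0.4% BSA, plus a phosphocreatine/creatine phosphokinase regenerating system. [32P]cAMP isolated on Dowex and alumina columns.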

Assay [13] concerns the target Glucagon receptor (Rattus norvegicus) (UniProt P30082). The description is as §1. The method, boiled down:
as §2

As usually defined, the pA2 is the negative logarithm of the molar antagonist concentration that doubles the agonist concentration needed for the same response. A lower pA2 goes with a weaker antagonist. A word on the IC50: it is the midpoint of a concentration-inhibition curve. A high value points to a need for much substance. In assay [1], `CSCC[C@H](NC(=O)[C@H](CC(C)C)NC(=O)[C@H](Cc1c[nH]c2ccccc12)NC(=O)[C@H](CCC(N)=O)NC(=O)[C@@H](NC(=O)[C@H](Cc1ccccc1)NC(=O)[C@H](CC(=O)O)NC(=O)[C@H](CCC(N)=O)NC(=O)[C@H](C)NC(=O)[C@H](CCCN=C(N)N)NC(=O)[C@H](CCCN=C(N)N)NC(=O)[C@H](CO)NC(=O)[C@H](CC(=O)O)NC(=O)[C@H](CC(C)C)NC(=O)[C@H](Cc1ccc(O)cc1)NC(=O)[C@H](CCCCN=C(N)N)NC(=O)[C@H](CO)NC(=O)[C@H](Cc1ccc(O)cc1)NC(=O)[C@H](CC(=O)O)NC(=O)[C@H](CO)NC(=O)[C@@H](NC(=O)[C@H](Cc1ccccc1)NC(=O)[C@@H](NC(=O)CNC(=O)[C@H](CCC(N)=O)NC(=O)[C@H](CO)NC(=O)[C@H](Cc1c[nH]cn1)Nc1c([N+](=O)[O-])cc([N+](=O)[O-])cc1[N+](=O)[O-])[C@@H](C)O)[C@@H](C)O)C(C)C)C(=O)N[C@@H](CC(N)=O)C(=O)N[C@H](C(=O)O)[C@@H](C)O` registered a pA2 of 8.16. The compound also had an IC50 in assay [2] of 15 nM.
Compound `CSCC[C@H](NC(=O)[C@H](CC(C)C)NC(=O)[C@H](Cc1c[nH]c2ccccc12)NC(=O)[C@H](CCC(N)=O)NC(=O)[C@@H](NC(=O)[C@H](Cc1ccccc1)NC(=O)[C@H](CC(=O)O)NC(=O)[C@H](CCC(N)=O)NC(=O)[C@H](C)NC(=O)[C@H](CCCN=C(N)N)NC(=O)[C@H](CCCN=C(N)N)NC(=O)[C@H](CO)NC(=O)[C@H](CC(=O)O)NC(=O)[C@H](CC(C)C)NC(=O)[C@H](Cc1ccc(O)cc1)NC(=O)[C@H](CCCCN)NC(=O)[C@H](CO)NC(=O)[C@H](Cc1ccc(O)cc1)NC(=O)[C@H](CCC(=O)O)NC(=O)[C@H](CO)NC(=O)[C@@H](NC(=O)[C@H](Cc1ccccc1)NC(=O)[C@@H](NC(=O)CNC(=O)[C@H](CCC(N)=O)NC(=O)[C@@H](N)CO)[C@@H](C)O)[C@@H](C)O)C(C)C)C(=O)N[C@@H](CC(N)=O)C(=O)N[C@H](C(N)=O)[C@@H](C)O` returned a pA2 in assay [1] of 7.25. In [3], the concentration for half-maximal inhibition (IC50) came to 3.75 nM.
Compound `CC(C)C[C@H](NC(=O)[C@H](Cc1ccc(O)cc1)NC(=O)[C@H](CCCCN)NC(=O)[C@H](CO)NC(=O)[C@H](Cc1ccc(O)cc1)NC(=O)[C@H](CC(=O)O)NC(=O)[C@H](CO)NC(=O)[C@@H](NC(=O)[C@H](Cc1ccccc1)NC(=O)[C@@H](NC(=O)CNC(=O)[C@H](CCC(N)=O)NC(=O)[C@H](CO)NC(=O)[C@@H](N)Cc1c[nH]cn1)[C@@H](C)O)[C@@H](C)O)C(=O)N[C@@H](CC(=O)O)C(=O)N[C@@H](CO)C(=O)N[C@@H](CCCN=C(N)N)C(=O)N[C@@H](CCCN=C(N)N)C(=O)N[C@@H](C)C(=O)N[C@@H](CCC(N)=O)C(=O)N[C@@H](CC(=O)O)C(=O)N[C@@H](Cc1ccccc1)C(=O)N[C@H](C(=O)N[C@@H](CCC(N)=O)C(=O)O)C(C)C` displayed a Relative binding in assay [4] of 0.0002%. Also, the Relative potency in assay [5] is 0.0002%.
In turn, `CC(C)C[C@H](NC(=O)[C@H](Cc1ccc(O)cc1)NC(=O)[C@H](CCCCN)NC(=O)[C@H](CO)NC(=O)[C@H](Cc1ccc(O)cc1)NC(=O)[C@H](CC(=O)O)NC(=O)[C@H](CO)NC(=O)[C@@H](NC(=O)[C@H](Cc1ccccc1)NC(=O)[C@@H](NC(=O)CNC(=O)[C@H](CCC(N)=O)NC(=O)[C@H](CO)NC(=O)[C@@H](N)Cc1c[nH]cn1)[C@@H](C)O)[C@@H](C)O)C(=O)N[C@@H](CC(=O)O)C(=O)O` displayed a Relative binding in assay [4] below 0.0001%. The compound also registered a Relative potency in [5] below 0.0001%.
The compound `CC(C)C[C@H](NC(=O)[C@H](Cc1ccc(O)cc1)NC(=O)[C@H](CCCCN)NC(=O)[C@H](CO)NC(=O)[C@H](Cc1ccc(O)cc1)NC(=O)[C@H](CC(=O)O)NC(=O)[C@H](CO)NC(=O)[C@@H](NC(=O)[C@H](Cc1ccccc1)NC(=O)[C@@H](NC(=O)CNC(=O)[C@H](CCC(N)=O)NC(=O)[C@H](CO)NC(=O)[C@@H](N)Cc1c[nH]cn1)[C@@H](C)O)[C@@H](C)O)C(=O)N[C@@H](CC(N)=O)C(=O)N[C@@H](CO)C(=O)N[C@@H](CCCN=C(N)N)C(=O)O` displayed a Relative binding in assay [4] of 0.0001%. Also, the Relative potency in assay [5] came out at 0.0001%.
Compound `CSCC[C@H](NC(=O)[C@H](CC(C)C)NC(=O)[C@H](Cc1c[nH]c2ccccc12)NC(=O)[C@H](CCC(N)=O)NC(=O)[C@@H](NC(=O)[C@H](Cc1ccccc1)NC(=O)[C@H](CC(=O)O)NC(=O)[C@H](CCC(N)=O)NC(=O)[C@H](C)NC(=O)[C@H](CCCN=C(N)N)NC(=O)[C@H](CCCN=C(N)N)NC(=O)[C@H](CO)NC(=O)[C@H](CC(=O)O)NC(=O)[C@H](CC(C)C)NC(=O)[C@H](Cc1ccc2ccccc2c1)NC(=O)[C@H](CCCCN)NC(=O)[C@H](CO)NC(=O)[C@H](Cc1ccc(O)cc1)NC(=O)CCCc1ccccc1)C(C)C)C(=O)N[C@@H](CC(N)=O)C(=O)N[C@H](C(N)=O)[C@@H](C)O` (HELM PEPTIDE1{[O=C(CCCc1ccccc1)[*:2]].Y.S.K.[O=C([C@H](Cc1ccc2ccccc2c1)N[*:1])[*:2]].L.D.S.R.R.A.Q.D.F.V.Q.W.L.M.N.T.[am]}$$$$V2.0) yielded a pA2 in [1] of 6.7. For the same compound, the concentration for half-maximal inhibition (IC50) in assay [6] was found to be 781 nM.
What is called EC50 is the midpoint of the concentration-response curve. A lower EC50 goes with greater potency. For the compound GLUCAGON [listing 1 of 2 here], the EC50 in assay [7] came to 5.9 nM; in assay [8] it was 8 nM.
The compound GLUCAGON [listing 2 of 2 here] registered a Relative binding in [4] of 100%. Further, the Max stimulation in [9] stood at 100%.
For H-HSQGTF-OH, in [10], the Relative binding was below 0.0001%. Also, in assay [5], the Relative potency was below 0.0001%.
Compound H-HSQGTFTSDYS-NH2 came in with a Max stimulation in assay [11] of 0%. In assay [4], this compound had a Relative binding of 0%. Further, the IA entry in assay [12] and in [13] was “Inactive up to 100 uM” throughout.
For H-SQGTTSEYSKYLDSRRAQDFVQWLMNT-NH2, in assay [1], the pA2 was found to be 8.2. In assay [3], this compound registered a concentration for half-maximal inhibition (IC50) of 48 nM.
Consider H-TFTSDYSKYLDS-NH2, for which the Max stimulation in assay [11] amounted to 0%. The Relative binding in assay [4] was 0%. The IA result in [12] and in assay [13] was “Inactive up to 100 uM” each time.
